Experimental data taken from ChEMBL document CHEMBL1130234 (J Med Chem, 1997).

How the values were obtained:
[1] = Antioxidant potential was assessed from reducing activity against 2,2,di-phenyl-1-picrylhydrazyl.
[2] = molecular target: T1, Arachidonate 5-lipoxygenase (Bos taurus, UniProt Q9BEG3); experiment: 5-LO inhibitory activity was determined by inhibition of LTB4 biosynthesis in bovine polymorphonuclear leukocytes (PMNL); format: functional, cell-based
T1 sequence (Q9BEG3 whole entry): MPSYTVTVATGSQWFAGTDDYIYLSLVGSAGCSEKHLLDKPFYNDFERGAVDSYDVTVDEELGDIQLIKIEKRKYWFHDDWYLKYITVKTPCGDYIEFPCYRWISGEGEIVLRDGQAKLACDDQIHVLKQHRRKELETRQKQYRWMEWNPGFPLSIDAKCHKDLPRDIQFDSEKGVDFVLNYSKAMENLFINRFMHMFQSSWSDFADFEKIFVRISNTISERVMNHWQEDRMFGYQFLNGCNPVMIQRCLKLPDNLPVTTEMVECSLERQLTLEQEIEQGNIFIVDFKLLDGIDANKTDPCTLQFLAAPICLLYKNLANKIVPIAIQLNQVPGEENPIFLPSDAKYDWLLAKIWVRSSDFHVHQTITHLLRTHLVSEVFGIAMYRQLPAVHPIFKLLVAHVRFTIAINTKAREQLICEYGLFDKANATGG
In short: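 LTB4 biosynthesis measured in bovine polymorphonuclear leukocytes, with NDGA as the standard inhibitor; N = 3 or more, significance versus control at P < 0.01.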

[3] = system: HaCaT; experiment: Cytotoxic activity (2 uM) was measured by the amount of LDH (mU) release in HaCaT cells.; format: functional, Homo sapiens
In short: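 HaCaT cells exposed to test compound at 2 μM; LDH activity (mU) released into the culture medium measured and compared with vehicle control; N = 3.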

[4] = Partition coefficient (logP); format: physicochemical; conditions: octanol/water
[5] = system: HaCaT; experiment: Antiproliferative (inhibition of cell growth) activity against HaCaT cells (human keratinocyte line); format: functional, cell-based
In short: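 HaCaT human keratinocytes treated for 48 h. Proliferation assessed by directly counting dispersed cells under a phase-contrast microscope; N = 3, significance versus control at P < 0.01.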

## CCC1c2cccc(O)c2C(=O)c2c(O)cccc21
[1]
  kDPPH: < 2 M⁻¹ s⁻¹
[2]
  IC50: > 30 µM
[3]
  LDH: 161 mU
[4]
  logP: 4.37
[5]
  IC50: > 5 µM

## Cc1cc(O)c2c(c1)Cc1cc(O)cc(O)c1C2=O [EMODIN ANTHRONE]
[1]
  kDPPH: 21.4 M⁻¹ s⁻¹
[3]
  LDH: 114 mU
[4]
  logP: 3.9
[5]
  IC50: > 5 µM

## O=C1c2cccc(O)c2Cc2cccc(O)c21
[1]
  kDPPH: 13.5 M⁻¹ s⁻¹
[3]
  LDH: 191 mU
[4]
  logP: 3.51
[5]
  IC50: 4.3 µM

## O=C1c2c(O)cccc2Cc2cc(CO)cc(O)c21
[1]
  kDPPH: 20.1 M⁻¹ s⁻¹
[2]
  IC50: 30 µM
[3]
  LDH: 376 mU
[4]
  logP: 3.37
[5]
  IC50: 0.7 µM

## O=C1c2c(O)cccc2C(C(=O)c2ccccc2)c2cccc(O)c21
[4]
  logP: 3.81
[5]
  IC50: > 5 µM

## CCCCC(=O)C1c2cccc(O)c2C(=O)c2c(O)cccc21
[1]
  kDPPH: 7 M⁻¹ s⁻¹
[2]
  IC50: > 30 µM
[3]
  LDH: 214 mU
[4]
  logP: 4.12
[5]
  IC50: 4.4 µM

## O=C1c2c(O)cccc2C(OCc2ccccc2)c2cccc(O)c21
[2]
  IC50: > 30 µM
[4]
  logP: 4.25
[5]
  IC50: 3.8 µM

## O=C(c1ccccc1)c1cccc2c1C(=O)c1c(O)cccc1C2
[1]
  kDPPH: 39.6 M⁻¹ s⁻¹
[2]
  IC50: 27 µM
[4]
  logP: 3.99
[5]
  IC50: 4.3 µM

## O=C1c2ccccc2Cc2cccc(O)c21
[1]
  kDPPH: 9.6 M⁻¹ s⁻¹
[2]
  IC50: 13 µM
[3]
  LDH: 170 mU
[4]
  logP: 3.99
[5]
  IC50: > 5 µM

## O=C1c2c(O)cccc2C(C2c3cccc(O)c3C(=O)c3c(O)cccc32)c2cccc(O)c21
[1]
  kDPPH: < 1 M⁻¹ s⁻¹
[2]
  IC50: > 30 µM
[3]
  LDH: 263 mU
[4]
  logP: 5.01
[5]
  IC50: 0.6 µM

## O=C1c2cccc(O)c2C(=O)c2c(O)cccc21 [DANTHRON]
[1]
  kDPPH: < 2 M⁻¹ s⁻¹
[2]
  IC50: > 30 µM
[3]
  LDH: 170 mU
[4]
  logP: 4.16
[5]
  IC50: > 5 µM

## O=C1c2c(O)cccc2C(Cc2ccccc2)c2cccc(O)c21
[1]
  kDPPH: < 2 M⁻¹ s⁻¹
[2]
  IC50: > 30 µM
[3]
  LDH: 135 mU
[4]
  logP: 4.5
[5]
  IC50: > 5 µM

## O=C1c2cccc(OCc3ccccc3)c2Cc2c(OCc3ccccc3)cccc21
[1]
  kDPPH: 3.2 M⁻¹ s⁻¹
[4]
  logP: 5.73
[5]
  IC50: > 5 µM

## O=C1c2cccc(Cl)c2Cc2c(Cl)cccc21
[1]
  kDPPH: 3.4 M⁻¹ s⁻¹
[4]
  logP: 5.05
[5]
  IC50: 2.1 µM

## CC(C)=CCc1c(C)c(CC=C(C)C)c2c(c1O)C(=O)c1c(O)cc(O)c(CC=C(C)C)c1C2 [HARUNGANOL B]
[1]
  kDPPH: 3.1 M⁻¹ s⁻¹
[2]
  IC50: > 30 µM
[4]
  logP: 8.01
[5]
  IC50: > 5 µM

## O=C1c2c(Cl)cccc2Cc2cccc(Cl)c21
[1]
  kDPPH: < 2 M⁻¹ s⁻¹
[2]
  IC50: 4 µM
[4]
  logP: 3.51
[5]
  IC50: > 5 µM

## O=CC1c2cccc(O)c2C(=O)c2c(O)cccc21
[1]
  kDPPH: < 2 M⁻¹ s⁻¹
[3]
  LDH: 124 mU
[4]
  logP: 2.79
[5]
  IC50: 1.9 µM

## O=C1c2c(O)cccc2C(SCc2ccccc2)c2cccc(O)c21
[1]
  kDPPH: > 100 M⁻¹ s⁻¹
[2]
  IC50: > 30 µM
[4]
  logP: 4.87

## O=C1c2c(O)cccc2C(O)c2cccc(O)c21
[1]
  kDPPH: < 2 M⁻¹ s⁻¹
[2]
  IC50: > 30 µM
[4]
  logP: 2.91
[5]
  IC50: > 5 µM

## O=C1c2c(O)cccc2C([C@@H]2O[C@H](CO)[C@@H](O)[C@H](O)[C@H]2O)c2cc(CO)cc(O)c21 (stereo not given in full) [ALOIN]
[1]
  kDPPH: < 2 M⁻¹ s⁻¹
[2]
  IC50: > 30 µM
[4]
  logP: 1.83
[5]
  IC50: > 5 µM

## Oc1cccc(O)c1O [PYROGALLOL]
[1]
  kDPPH: > 100 M⁻¹ s⁻¹
[2]
  IC50: 4 µM
[4]
  logP: 1.19
[5]
  IC50: > 5 µM

## COC1c2cccc(O)c2C(=O)c2c(O)cccc21
[2]
  IC50: > 30 µM
[3]
  LDH: 146 mU
[4]
  logP: 3.96
[5]
  IC50: 1.1 µM

## CC(=O)Oc1cccc2c1C(=O)c1c(cccc1OC(C)=O)C2
[1]
  kDPPH: 3.6 M⁻¹ s⁻¹
[2]
  IC50: 9 µM
[3]
  LDH: 314 mU
[4]
  logP: 2.4
[5]
  IC50: 0.7 µM

## N#Cc1ccc2c(c1O)C(=O)c1c(O)cccc1C2
[1]
  kDPPH: > 100 M⁻¹ s⁻¹
[2]
  IC50: 8 µM
[4]
  logP: 3.16
[5]
  IC50: 4.2 µM

## Cc1ccc2c(c1O)C(=O)c1c(O)cccc1C2
[1]
  kDPPH: 17.2 M⁻¹ s⁻¹
[2]
  IC50: > 30 µM
[3]
  LDH: 126 mU
[4]
  logP: 4.99
[5]
  IC50: 1.5 µM

## COc1cccc2c1C(=O)c1c(O)cccc1C2
[1]
  kDPPH: 4.6 M⁻¹ s⁻¹
[3]
  LDH: 179 mU
[4]
  logP: 3.44
[5]
  IC50: 3.1 µM

## CCC(=O)c1ccc2c(c1O)C(=O)c1c(O)cccc1C2
[1]
  kDPPH: > 100 M⁻¹ s⁻¹
[4]
  logP: 4.59
[5]
  IC50: 3.3 µM

## CC(=O)Oc1cccc2c1C(=O)c1c(O)cccc1C2
[1]
  kDPPH: 16.1 M⁻¹ s⁻¹
[2]
  IC50: 6 µM
[3]
  LDH: 243 mU
[4]
  logP: 3.25
[5]
  IC50: 0.8 µM
